Measured values: ChEMBL document CHEMBL1921722, “In vitro and in vivo evaluation of select kahalalide F analogs with antitumor and antifungal activities” (Bioorg Med Chem, 2011)
Calls of active or inactive are those of the source.

How the values were obtained:
[1] = test system: OVCAR-4; experiment: Cytotoxicity against human OVCAR4 cells assessed as cell growth at 800 nM by sulforhodamine B assay relative to control; format: functional; conditions: read-out: Activity
[2] = test system: KM12; experiment: Cytotoxicity against human KM12 cells assessed as cell growth at 80 uM by sulforhodamine B assay relative to control; format: functional; conditions: read-out: Activity
[3] = test system: PC-3; experiment: Cytotoxicity against human PC3 cells assessed as cell growth at 8 nM by sulforhodamine B assay relative to control; format: functional; conditions: read-out: Activity
[4] = test system: MCF7; experiment: Cytotoxicity against human MCF7 cells by sulforhodamine B assay; format: functional
[5] = test system: A549; experiment: Cytotoxicity against human A549 cells assessed as cell growth at 8 uM by sulforhodamine B assay relative to control; format: functional; conditions: read-out: Activity
Method in brief: (§1)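 Run at NCI in the DTP 60-cell-line human tumor panel by standard procedure. Compounds were first screened at a single concentration, then tested at five tenfold-spaced concentrations. GI50 is the concentration reducing treated-cell growth to half that of untreated controls; TGI is the concentration completely halting growth.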

[6] = test system: OVCAR-4; experiment: Cytotoxicity against human OVCAR4 cells assessed as cell growth at 8 uM by sulforhodamine B assay relative to control; format: functional; conditions: read-out: Activity
[7] = test system: SW-620; experiment: Cytotoxicity against human SW620 cells assessed as cell growth at 80 nM by sulforhodamine B assay relative to control; format: functional; conditions: read-out: Activity
[8] = test system: HCC 2998; experiment: Cytotoxicity against human HCC2998 cells assessed as cell growth at 80 nM by sulforhodamine B assay relative to control; format: functional; conditions: read-out: Activity
[9] = test system: NCI/ADR-RES; experiment: Cytotoxicity against human NCI/ADR-RES cells assessed as cell growth at 8 uM by sulforhodamine B assay relative to control; format: functional; conditions: read-out: Activity
[10] = test system: HCT-116; experiment: Cytotoxicity against human HCT116 cells assessed as cell growth at 8 nM by sulforhodamine B assay relative to control; format: functional; conditions: read-out: Activity
[11] = test system: NCI-H23; experiment: Cytotoxicity against human NCI-H23 cells assessed as cell growth at 8 nM by sulforhodamine B assay relative to control; format: functional; conditions: read-out: Activity
[12] = test system: SK-MEL-2; experiment: Cytotoxicity against human SK-MEL-2 cells assessed as cell growth at 8 uM by sulforhodamine B assay relative to control; format: functional; conditions: read-out: Activity
[13] = test system: K562; experiment: Cytotoxicity against human K562 cells assessed as cell growth at 80 uM by sulforhodamine B assay relative to control; format: functional; conditions: read-out: Activity
[14] = test system: HCC 2998; experiment: Cytotoxicity against human HCC2998 cells assessed as cell growth at 800 nM by sulforhodamine B assay relative to control; format: functional; conditions: read-out: Activity
[15] = test system: SK-MEL-28; experiment: Cytotoxicity against human SK-MEL-28 cells by sulforhodamine B assay; format: functional
Method in brief: (§2)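 NCI Developmental Therapeutics Program 60-cell-line human tumor panel screen, run at NCI. A single-concentration pre-screen was followed by a five-concentration dose-response in 10-fold steps. GI50 is the concentration that reduces growth of treated cells to half that of untreated control cells. TGI is the concentration that completely halts growth.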

[16] = test system: HCT-116; experiment: Cytotoxicity against human HCT116 cells assessed as cell growth at 80 nM by sulforhodamine B assay relative to control; format: functional; conditions: read-out: Activity
[17] = test system: SK-OV-3; experiment: Cytotoxicity against human SKOV3 cells assessed as cell growth at 800 nM by sulforhodamine B assay relative to control; format: functional; conditions: read-out: Activity
[18] = test system: U-251; experiment: Cytotoxicity against human U251 cells assessed as cell growth at 8 nM by sulforhodamine B assay relative to control; format: functional; conditions: read-out: Activity
[19] = test system: A498; experiment: Cytotoxicity against human A498 cells assessed as cell growth at 800 nM by sulforhodamine B assay relative to control; format: functional; conditions: read-out: Activity; method in brief: as §1
[20] = test system: OVCAR-8; experiment: Cytotoxicity against human OVCAR8 cells by sulforhodamine B assay; format: functional
Method in brief: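 NCI Developmental Therapeutics Program 60-cell-line human tumor panel, standard procedure. Single-concentration prescreen first; active compounds then tested at five concentrations. GI50 is the concentration reducing growth of treated cells to half that of untreated controls.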

[21] = test system: NCI-H322M; experiment: Cytotoxicity against human NCI-H322M cells assessed as cell growth at 8 uM by sulforhodamine B assay relative to control; format: functional; conditions: read-out: Activity
[22] = test system: LOX IMVI; experiment: Cytotoxicity against human LOXIMVI cells assessed as cell growth at 8 nM by sulforhodamine B assay relative to control; format: functional; conditions: read-out: Activity
[23] = test system: NCI-H460; experiment: Cytotoxicity against human NCI-H460 cells assessed as cell growth at 8 nM by sulforhodamine B assay relative to control; format: functional; conditions: read-out: Activity
[24] = test system: SK-MEL-2; experiment: Cytotoxicity against human SK-MEL-2 cells by sulforhodamine B assay; format: functional; conditions: for TGI: read-out: pTGI (converted); method in brief: as §2
[25] = test system: MCF7; experiment: Cytotoxicity against human MCF7 cells assessed as cell growth at 800 nM by sulforhodamine B assay relative to control; format: functional; conditions: read-out: Activity
[26] = test system: Hs-578T; experiment: Cytotoxicity against human Hs578T cells assessed as cell growth at 8 nM by sulforhodamine B assay relative to control; format: functional; conditions: read-out: Activity
[27] = test system: PC-3; experiment: Cytotoxicity against human PC3 cells assessed as cell growth at 80 nM by sulforhodamine B assay relative to control; format: functional; conditions: read-out: Activity
[28] = test system: NCI-H226; experiment: Cytotoxicity against human NCI-H226 cells assessed as cell growth at 80 uM by sulforhodamine B assay relative to control; format: functional; conditions: read-out: Activity
[29] = test system: NCI-H460; experiment: Cytotoxicity against human NCI-H460 cells assessed as cell growth at 800 nM by sulforhodamine B assay relative to control; format: functional; conditions: read-out: Activity
[30] = test system: UACC-62; experiment: Cytotoxicity against human UACC62 cells assessed as cell growth at 80 uM by sulforhodamine B assay relative to control; format: functional; conditions: read-out: Activity
[31] = test system: Malme-3M; experiment: Cytotoxicity against human MALME-3M cells by sulforhodamine B assay; format: functional; method in brief: as §2
[32] = test system: NCI-H522; experiment: Cytotoxicity against human NCI-H522 cells assessed as cell growth at 8 uM by sulforhodamine B assay relative to control; format: functional; conditions: read-out: Activity
[33] = test system: EKVX; experiment: Cytotoxicity against human EKVX cells assessed as cell growth at 80 nM by sulforhodamine B assay relative to control; format: functional; conditions: read-out: Activity
[34] = test system: SF-539; experiment: Cytotoxicity against human SF539 cells by sulforhodamine B assay; format: functional; conditions: for TGI: read-out: pTGI (converted); method in brief: as §2
[35] = test system: HOP-62; experiment: Cytotoxicity against human HOP62 cells by sulforhodamine B assay; format: functional; conditions: for TGI: read-out: pTGI (converted)
Method in brief: (§3)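 Run by the NCI Developmental Therapeutics Program on its 60-line human tumour cell panel using the standard procedure. Compounds went through a single-concentration prescreen first, and those active by NCI criteria went on to a five-concentration growth-inhibition test. GI50 is the concentration that cuts growth of treated cells to half that of untreated control cells.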

[36] = test system: SW-620; experiment: Antitumor activity against human SW620 cells xenografted in mouse assessed as tumor cell killing at 4.7 mg/kg, ip qd for 4 days by MTT assay; format: functional, organism-based; set-up: dose 4.7 mg/kg
Method in brief: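 Hollow-fiber assay in mice. Tumor lines were grown in RPMI-1640 with 10% FBS and 2 mM glutamine. Cells at 2 × 10^6 cells/ml were loaded into 1 mm PVDF fibers (500,000 Da cutoff), heat-sealed at 2 cm and held 24–48 h at 37 °C, 5% CO2 before implantation. Compound was given IP. Fibers were collected the day after the fourth treatment for MTT (OD 540 nm, group means). A ≥50% cut in percent net growth versus vehicle counted as positive.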

[37] = test system: HOP-92; experiment: Cytotoxicity against human HOP92 cells by sulforhodamine B assay; format: functional; conditions: for TGI: read-out: pTGI (converted); method in brief: as §3

C/C=C1\NC(=O)[C@H](Cc2ccccc2)NC(=O)[C@@H](C(C)C)NC(=O)[C@@H]([C@@H](C)CC)NC(=O)[C@H](NC(=O)[C@H](NC(=O)[C@H](CCCNCc2ccc(N3CCOCC3)cc2)NC(=O)[C@H]2CCCN2C(=O)[C@H](NC(=O)[C@@H](NC(=O)[C@@H](NC(=O)[C@H](NC(=O)CCCC(C)C)C(C)C)[C@@H](C)O)C(C)C)C(C)C)[C@@H](C)CC)[C@@H](C)OC(=O)[C@H](C(C)C)NC1=O
growth at 0.8 µM [1]: 79% | growth at 80 µM [2]: 9% | growth at 0.008 µM [3]: 90% | GI50 [4]: 1450 nM | growth at 8 µM [5]: -65% | growth at 8 µM [6]: -59% | growth at 0.08 µM [7]: 99% | growth at 0.08 µM [8]: 98% | growth at 8 µM [9]: -43% | growth at 0.008 µM [10]: 102% | growth at 0.008 µM [11]: 105% | growth at 8 µM [12]: -74% | growth at 80 µM [13]: -39% | growth at 0.8 µM [14]: 6% | GI50 [15]: 1380 nM | TGI ([15]; read-out: pTGI (converted)): 2570 nM | growth at 0.08 µM [16]: 100% | growth at 0.8 µM [17]: -35% | growth at 0.008 µM [18]: 94% | growth at 0.8 µM [19]: 100% | GI50 [20]: 1700 nM | LC50 [20]: > 75900 nM | growth at 8 µM [21]: -84% | growth at 0.008 µM [22]: 95% | growth at 0.008 µM [23]: 99% | GI50 [24]: 1510 nM | TGI [24]: 2880 nM | growth at 0.8 µM [25]: 91% | growth at 0.008 µM [26]: 109% | growth at 0.08 µM [27]: 97% | growth at 80 µM [28]: -26% | growth at 0.8 µM [29]: 104% | growth at 80 µM [30]: -81% | GI50 [31]: 1700 nM | TGI ([31]; read-out: pTGI (converted)): 3160 nM | growth at 8 µM [32]: 40% | growth at 0.08 µM [33]: 98% | GI50 [34]: 1290 nM | LC50 [34]: 4570 nM | TGI [34]: 2450 nM | GI50 [35]: 1410 nM | LC50 [35]: 5750 nM | TGI [35]: 2820 nM | Activity [36]: inactive | GI50 [37]: 1700 nM | LC50 [37]: 47900 nM | TGI [37]: 7080 nM

C/C=C1\NC(=O)[C@H](Cc2ccccc2)NC(=O)[C@@H](C(C)C)NC(=O)[C@@H]([C@@H](C)CC)NC(=O)[C@H](NC(=O)[C@H](NC(=O)[C@H](CCCNCc2ccc(F)c(C)c2)NC(=O)[C@H]2CCCN2C(=O)[C@H](NC(=O)[C@@H](NC(=O)[C@@H](NC(=O)[C@H](NC(=O)CCCC(C)C)C(C)C)[C@@H](C)O)C(C)C)C(C)C)[C@@H](C)CC)[C@@H](C)OC(=O)[C@H](C(C)C)NC1=O
growth at 0.8 µM [1]: 7% | growth at 80 µM [2]: -36% | growth at 0.008 µM [3]: 109% | GI50 [4]: 1260 nM | growth at 8 µM [5]: -64% | growth at 8 µM [6]: -65% | growth at 0.08 µM [7]: 97% | growth at 0.08 µM [8]: 105% | growth at 8 µM [9]: -76% | growth at 0.008 µM [10]: 98% | growth at 0.008 µM [11]: 102% | growth at 8 µM [12]: -80% | growth at 80 µM [13]: -14% | growth at 0.8 µM [14]: -47% | GI50 [15]: 1100 nM | growth at 0.08 µM [16]: 96% | growth at 0.8 µM [17]: -46% | growth at 0.008 µM [18]: 96% | growth at 0.8 µM [19]: 96% | GI50 [20]: 1860 nM | LC50 [20]: 75900 nM | growth at 8 µM [21]: -95% | growth at 0.008 µM [22]: 96% | growth at 0.008 µM [23]: 104% | GI50 [24]: 1410 nM | TGI [24]: 2690 nM | growth at 0.8 µM [25]: 80% | growth at 0.008 µM [26]: 102% | growth at 0.08 µM [27]: 104% | growth at 80 µM [28]: -18% | growth at 0.8 µM [29]: 104% | growth at 80 µM [30]: -91% | GI50 [31]: 1480 nM | growth at 8 µM [32]: 3% | growth at 0.08 µM [33]: 97% | GI50 [34]: 1290 nM | LC50 [34]: 4370 nM | TGI [34]: 2400 nM | GI50 [35]: 1200 nM | LC50 [35]: 4370 nM | TGI [35]: 2290 nM | Activity [36]: inactive | GI50 [37]: 1410 nM | LC50 [37]: 6170 nM | TGI [37]: 2950 nM
